Data published in ChEMBL document CHEMBL3098105, “7,7'-Diazaindirubin--a small molecule inhibitor of casein kinase 2 in vitro and in cells” (Bioorg Med Chem, 2014).
Active and inactive are the calls of the source. The rule behind the calls is not given here.

Legend:
[1] = test system: PC-3; assay: Antiproliferative activity against human PC3 cells after 3 days by sulforhodamine B assay; format: functional; details: PC-3, 72 h
Outline: (§1)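 Tested in the NCI 60 cell line panel. GI50 is the concentration giving 50% inhibition of cell growth, and values are the mean of two series of tests.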

[2] = test system: SK-OV-3; assay: Antiproliferative activity against human SKOV3 cells after 3 days by sulforhodamine B assay; format: functional; details: SK-OV-3, 72 h; outline: as §1
[3] = Antiproliferative activity against human UACC257 cells after 3 days by sulforhodamine B assay; format: functional; details: UACC-257, 72 h
[4] = test system: SNB-75; assay: Antiproliferative activity against human SNB75 cells after 3 days by sulforhodamine B assay; format: functional; details: SNB-75, 72 h
[5] = Antiproliferative activity against human SF539 cells after 3 days by sulforhodamine B assay; format: functional; details: SF-539, 72 h; outline: as §1
[6] = Antiproliferative activity against human HCC2998 cells after 3 days by sulforhodamine B assay; format: functional; details: HCC 2998, 72 h; outline: as §1
[7] = test system: NCI-H23; assay: Antiproliferative activity against human NCI-H23 cells after 3 days by sulforhodamine B assay; format: functional; details: NCI-H23, 72 h; outline: as §1
[8] = target: Death-associated protein kinase 3 (Homo sapiens) (UniProt O43293); assay: Inhibition of human ZIPK assessed as residual activity at 1 uM relative to control
[9] = target: Testis-specific serine/threonine-protein kinase 1 (Homo sapiens) (UniProt Q9BXA7); assay: Inhibition of human TSSK1 assessed as residual activity at 1 uM relative to control
Chain of Testis-specific serine/threonine-protein kinase 1 (Homo sapiens) (Q9BXA7 whole entry): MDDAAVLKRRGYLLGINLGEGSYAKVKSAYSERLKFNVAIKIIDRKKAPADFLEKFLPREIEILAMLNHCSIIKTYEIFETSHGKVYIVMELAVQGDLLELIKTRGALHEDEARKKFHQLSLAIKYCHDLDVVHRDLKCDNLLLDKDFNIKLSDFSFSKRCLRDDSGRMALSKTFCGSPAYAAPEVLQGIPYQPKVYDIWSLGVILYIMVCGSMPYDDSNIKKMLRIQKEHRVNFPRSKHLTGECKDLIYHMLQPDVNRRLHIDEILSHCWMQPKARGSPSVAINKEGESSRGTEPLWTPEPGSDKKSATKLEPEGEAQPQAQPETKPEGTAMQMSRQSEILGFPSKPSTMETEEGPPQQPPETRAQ

[10] = target: Serine/threonine-protein kinase tousled-like 2 (Homo sapiens) (UniProt Q86UE8); assay: Inhibition of human TLK2 assessed as residual activity at 1 uM relative to control
[11] = test system: MCF7; assay: Induction of late stage apoptosis in human MCF7 cells expressing CK2 at 0.25 to 4 uM after 24 hrs using propidium iodide/annexin V staining by FACS analysis; format: functional, cell-based
Outline: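 MCF7 cells were then treated for 24 h, stained with FITC-annexin V in HEPES pH 7.4 binding buffer with 1.8 mM CaCl2 (15 min, dark, room temperature), then with PI (10 min), and analysed by FACS.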

[12] = test system: MCF7; assay: Cell cycle arrest in human MCF7 cells assessed as accumulation at S phase at 0.5 uM after 24 hrs using propidium iodide staining by FACS analysis (reference value: 18.59%); format: functional
[13] = target: T1, Casein kinase II (Homo sapiens) (UniProt P67870+P68400+P19784); assay: Inhibition of CK2 in human PANC1 cells assessed as reduction of Akt phosphorylation at S473 at 0.25 to 8 uM after 2 hrs by Western blot analysis; format: cell-based; details: PANC-1
Outline: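 Panc1 cells were cultured in DMEM with 10% heat-inactivated FBS and penicillin/streptomycin at 37 °C and 5% CO2. Cells were treated with a range of concentrations for 2 h, with Ly294002 as positive control. Urea-buffer lysates (20–40 µg protein) were separated on 10% SDS–PAGE and probed for pAkt (S473) and β-actin. Detection was by ECL.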

[14] = target: Protein kinase C epsilon type (Homo sapiens) (UniProt Q02156); assay: Inhibition of human PKCepsilon assessed as residual activity at 1 uM relative to control
[15] = target: Serine/threonine-protein kinase Nek2 (Homo sapiens) (UniProt P51955); assay: Inhibition of human NEK2 assessed as residual activity at 1 uM relative to control
Chain of Serine/threonine-protein kinase Nek2 (Homo sapiens) (P51955 whole entry): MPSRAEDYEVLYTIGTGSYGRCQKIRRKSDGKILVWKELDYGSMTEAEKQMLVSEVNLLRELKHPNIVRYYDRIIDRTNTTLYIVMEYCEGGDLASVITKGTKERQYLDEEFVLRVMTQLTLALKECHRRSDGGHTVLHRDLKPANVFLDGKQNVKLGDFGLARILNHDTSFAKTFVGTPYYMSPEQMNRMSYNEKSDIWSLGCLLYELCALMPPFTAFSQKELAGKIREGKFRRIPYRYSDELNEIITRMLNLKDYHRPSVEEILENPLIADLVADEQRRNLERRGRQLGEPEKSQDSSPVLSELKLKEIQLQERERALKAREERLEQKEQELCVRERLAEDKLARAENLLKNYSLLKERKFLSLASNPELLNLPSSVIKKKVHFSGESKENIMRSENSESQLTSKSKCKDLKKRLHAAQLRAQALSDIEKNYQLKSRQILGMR

[16] = target: Interleukin-1 receptor-associated kinase 4 (Homo sapiens) (UniProt Q9NWZ3); assay: Inhibition of human IRAK4 assessed as residual activity at 1 uM relative to control
Chain of Interleukin-1 receptor-associated kinase 4 (Homo sapiens) (Q9NWZ3 whole entry): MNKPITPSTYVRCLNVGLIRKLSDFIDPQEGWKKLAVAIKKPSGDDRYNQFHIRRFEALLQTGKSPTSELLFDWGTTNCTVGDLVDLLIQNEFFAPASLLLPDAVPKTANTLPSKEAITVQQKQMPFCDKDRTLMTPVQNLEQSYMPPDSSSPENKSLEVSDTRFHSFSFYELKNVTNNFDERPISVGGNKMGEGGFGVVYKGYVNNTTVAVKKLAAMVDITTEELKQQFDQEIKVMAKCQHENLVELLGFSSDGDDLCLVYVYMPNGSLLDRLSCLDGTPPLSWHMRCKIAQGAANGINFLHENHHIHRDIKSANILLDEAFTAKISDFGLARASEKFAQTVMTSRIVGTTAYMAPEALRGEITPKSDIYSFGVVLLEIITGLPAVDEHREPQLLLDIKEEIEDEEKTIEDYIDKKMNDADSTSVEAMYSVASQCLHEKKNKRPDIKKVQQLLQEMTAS

[17] = target: Ephrin type-A receptor 2 (Homo sapiens) (UniProt P29317); assay: Inhibition of human EphA2 assessed as residual activity at 1 uM relative to control
Chain of Ephrin type-A receptor 2 (Homo sapiens) (P29317 whole entry): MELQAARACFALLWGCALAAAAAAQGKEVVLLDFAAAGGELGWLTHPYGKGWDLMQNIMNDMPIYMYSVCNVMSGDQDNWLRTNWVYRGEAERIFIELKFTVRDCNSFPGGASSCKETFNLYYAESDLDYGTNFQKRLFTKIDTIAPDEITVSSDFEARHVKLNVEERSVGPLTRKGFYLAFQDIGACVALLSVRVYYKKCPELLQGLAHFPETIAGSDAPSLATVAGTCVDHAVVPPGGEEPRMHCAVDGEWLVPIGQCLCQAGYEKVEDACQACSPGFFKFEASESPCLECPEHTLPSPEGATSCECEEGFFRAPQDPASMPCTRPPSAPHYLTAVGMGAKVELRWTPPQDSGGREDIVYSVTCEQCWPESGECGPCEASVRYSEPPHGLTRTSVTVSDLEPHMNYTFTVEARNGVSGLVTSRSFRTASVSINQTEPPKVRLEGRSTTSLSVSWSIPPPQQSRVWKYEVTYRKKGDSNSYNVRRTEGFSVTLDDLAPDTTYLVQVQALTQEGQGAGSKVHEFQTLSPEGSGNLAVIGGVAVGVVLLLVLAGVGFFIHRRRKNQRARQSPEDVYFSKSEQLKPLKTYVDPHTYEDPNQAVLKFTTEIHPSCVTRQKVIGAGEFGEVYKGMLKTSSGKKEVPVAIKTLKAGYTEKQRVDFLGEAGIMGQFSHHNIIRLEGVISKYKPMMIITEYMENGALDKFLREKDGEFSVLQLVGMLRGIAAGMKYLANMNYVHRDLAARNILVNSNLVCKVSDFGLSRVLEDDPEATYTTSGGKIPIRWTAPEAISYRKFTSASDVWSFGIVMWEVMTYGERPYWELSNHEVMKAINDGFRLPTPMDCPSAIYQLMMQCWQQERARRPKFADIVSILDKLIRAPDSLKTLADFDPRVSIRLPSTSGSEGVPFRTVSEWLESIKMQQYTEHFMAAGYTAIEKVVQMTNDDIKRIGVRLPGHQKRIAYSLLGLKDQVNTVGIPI

[18] = target: Ephrin type-A receptor 1 (Homo sapiens) (UniProt P21709); assay: Inhibition of human EphA1 assessed as residual activity at 1 uM relative to control
[19] = target: T1, Casein kinase II (Homo sapiens); assay: Inhibition of human CK2 assessed as residual activity at 1 uM relative to control; format: protein-complex assay
[20] = target: Cyclin-dependent kinase 5/CDK5 activator 1 (Homo sapiens) (UniProt Q00535+Q15078); assay: Inhibition of human CDK5/p35 assessed as residual activity at 1 uM relative to control; format: protein-complex assay
[21] = target: Tyrosine-protein kinase Blk (Mus musculus) (UniProt P16277); assay: Inhibition of mouse Blk assessed as residual activity at 1 uM relative to control
[22] = target: Tyrosine-protein kinase receptor UFO (Homo sapiens) (UniProt P30530); assay: Inhibition of human Axl assessed as residual activity at 1 uM relative to control
Chain of Tyrosine-protein kinase receptor UFO (Homo sapiens) (P30530 whole entry): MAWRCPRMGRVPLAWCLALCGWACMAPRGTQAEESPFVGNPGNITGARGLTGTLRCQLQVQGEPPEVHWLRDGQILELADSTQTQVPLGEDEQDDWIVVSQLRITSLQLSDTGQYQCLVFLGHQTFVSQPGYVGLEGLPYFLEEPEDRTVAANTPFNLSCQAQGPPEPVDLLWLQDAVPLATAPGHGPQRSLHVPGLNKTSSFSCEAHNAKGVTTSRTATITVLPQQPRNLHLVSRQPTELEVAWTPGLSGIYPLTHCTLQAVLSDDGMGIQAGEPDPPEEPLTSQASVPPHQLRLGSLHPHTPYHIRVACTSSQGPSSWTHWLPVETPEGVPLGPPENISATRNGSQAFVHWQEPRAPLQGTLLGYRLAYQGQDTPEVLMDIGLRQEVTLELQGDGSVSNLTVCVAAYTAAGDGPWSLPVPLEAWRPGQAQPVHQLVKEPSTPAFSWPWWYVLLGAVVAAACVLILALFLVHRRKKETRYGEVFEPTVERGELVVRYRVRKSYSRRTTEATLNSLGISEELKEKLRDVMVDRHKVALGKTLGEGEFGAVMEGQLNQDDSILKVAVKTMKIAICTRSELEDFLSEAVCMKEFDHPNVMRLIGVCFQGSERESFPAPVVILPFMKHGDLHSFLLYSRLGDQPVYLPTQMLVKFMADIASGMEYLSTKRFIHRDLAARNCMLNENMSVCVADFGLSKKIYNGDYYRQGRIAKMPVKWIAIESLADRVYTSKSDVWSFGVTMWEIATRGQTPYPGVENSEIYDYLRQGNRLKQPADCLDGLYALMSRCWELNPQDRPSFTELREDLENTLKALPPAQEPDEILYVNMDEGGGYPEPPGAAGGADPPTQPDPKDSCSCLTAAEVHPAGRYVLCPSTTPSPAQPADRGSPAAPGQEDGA

[23] = target: NUAK family SNF1-like kinase 1 (Homo sapiens) (UniProt O60285); assay: Inhibition of human ARK5 assessed as residual activity at 1 uM relative to control
Chain of NUAK family SNF1-like kinase 1 (Homo sapiens) (O60285 whole entry): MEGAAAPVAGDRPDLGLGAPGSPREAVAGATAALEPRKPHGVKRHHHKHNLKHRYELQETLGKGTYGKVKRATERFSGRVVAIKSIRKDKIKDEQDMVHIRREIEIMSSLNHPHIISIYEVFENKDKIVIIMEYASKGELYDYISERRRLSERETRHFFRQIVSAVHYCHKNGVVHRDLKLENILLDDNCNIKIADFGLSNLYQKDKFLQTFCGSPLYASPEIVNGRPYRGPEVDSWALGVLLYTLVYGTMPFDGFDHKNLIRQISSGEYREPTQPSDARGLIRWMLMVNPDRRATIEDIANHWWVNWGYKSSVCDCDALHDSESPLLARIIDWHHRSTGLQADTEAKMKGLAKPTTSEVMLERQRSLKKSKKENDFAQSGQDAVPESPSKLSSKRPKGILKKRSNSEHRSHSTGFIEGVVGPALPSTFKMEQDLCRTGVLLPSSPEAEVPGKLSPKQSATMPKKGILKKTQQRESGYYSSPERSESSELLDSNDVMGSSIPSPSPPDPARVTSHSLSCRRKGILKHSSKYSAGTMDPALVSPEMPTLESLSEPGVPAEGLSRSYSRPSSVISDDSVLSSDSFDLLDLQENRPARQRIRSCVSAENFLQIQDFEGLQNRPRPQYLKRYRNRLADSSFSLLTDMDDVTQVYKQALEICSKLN

[24] = target: Fibroblast growth factor receptor 1 (Homo sapiens) (UniProt P11362); assay: Inhibition of FGF-R1 (unknown origin) assessed as residual activity at 10 uM relative to control
Chain of Fibroblast growth factor receptor 1 (Homo sapiens) (P11362 22-822 limits assumed): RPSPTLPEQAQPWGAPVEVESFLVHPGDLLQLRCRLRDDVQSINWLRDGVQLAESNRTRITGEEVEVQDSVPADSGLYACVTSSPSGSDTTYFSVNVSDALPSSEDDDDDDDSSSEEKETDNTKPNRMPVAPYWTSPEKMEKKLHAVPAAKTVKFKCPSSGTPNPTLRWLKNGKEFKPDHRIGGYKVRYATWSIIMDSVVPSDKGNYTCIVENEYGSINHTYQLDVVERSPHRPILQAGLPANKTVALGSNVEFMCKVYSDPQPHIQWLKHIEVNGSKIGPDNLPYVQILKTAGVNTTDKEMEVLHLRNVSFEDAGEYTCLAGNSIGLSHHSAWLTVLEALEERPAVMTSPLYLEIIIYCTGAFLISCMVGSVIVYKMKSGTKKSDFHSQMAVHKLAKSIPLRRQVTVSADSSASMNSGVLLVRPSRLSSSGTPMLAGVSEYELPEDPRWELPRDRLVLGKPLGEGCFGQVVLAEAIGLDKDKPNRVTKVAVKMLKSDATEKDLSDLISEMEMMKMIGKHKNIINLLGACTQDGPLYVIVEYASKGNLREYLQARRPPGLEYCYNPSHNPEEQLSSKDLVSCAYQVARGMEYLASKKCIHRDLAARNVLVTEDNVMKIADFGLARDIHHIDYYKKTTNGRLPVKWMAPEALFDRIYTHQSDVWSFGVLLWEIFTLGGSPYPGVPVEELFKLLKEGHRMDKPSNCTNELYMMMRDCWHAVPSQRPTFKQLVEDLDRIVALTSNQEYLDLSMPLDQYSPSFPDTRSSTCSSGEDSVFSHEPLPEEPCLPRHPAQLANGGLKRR

[25] = target: T2, Muscle, skeletal receptor tyrosine-protein kinase (Homo sapiens) (UniProt O15146); assay: Inhibition of MUSK (unknown origin) assessed as residual activity at 1 uM relative to control
T2 sequence (whole entry): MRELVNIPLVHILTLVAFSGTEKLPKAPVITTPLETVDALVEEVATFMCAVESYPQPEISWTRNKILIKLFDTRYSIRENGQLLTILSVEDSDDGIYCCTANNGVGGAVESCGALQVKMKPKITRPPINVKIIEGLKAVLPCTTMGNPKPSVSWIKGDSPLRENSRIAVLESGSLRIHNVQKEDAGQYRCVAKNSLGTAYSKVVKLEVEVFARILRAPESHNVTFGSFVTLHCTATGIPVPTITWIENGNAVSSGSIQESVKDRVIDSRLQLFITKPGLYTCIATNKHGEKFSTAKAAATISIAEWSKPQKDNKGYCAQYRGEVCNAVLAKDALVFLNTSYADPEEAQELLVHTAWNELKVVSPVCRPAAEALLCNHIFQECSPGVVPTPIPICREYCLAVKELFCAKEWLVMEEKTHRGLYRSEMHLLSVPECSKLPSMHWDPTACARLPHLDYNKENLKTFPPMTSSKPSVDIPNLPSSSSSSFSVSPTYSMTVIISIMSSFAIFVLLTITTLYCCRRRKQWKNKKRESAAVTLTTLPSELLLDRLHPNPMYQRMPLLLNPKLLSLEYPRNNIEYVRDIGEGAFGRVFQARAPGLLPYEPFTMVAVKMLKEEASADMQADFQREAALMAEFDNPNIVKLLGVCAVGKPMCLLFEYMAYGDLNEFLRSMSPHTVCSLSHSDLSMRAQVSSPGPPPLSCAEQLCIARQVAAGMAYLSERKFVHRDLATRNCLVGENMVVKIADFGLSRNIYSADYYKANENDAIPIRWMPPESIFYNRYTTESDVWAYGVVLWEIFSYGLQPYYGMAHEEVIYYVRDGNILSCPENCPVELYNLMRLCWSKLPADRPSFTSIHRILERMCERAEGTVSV

GI50 [1]: 2020 nM
GI50 [2]: 3950 nM
GI50 [7]: 376 nM
Activity [9]: 85%
Activity [10]: 103%
inhibition [13]: Active
Activity [14]: 87%
Activity [15]: 101%
Activity [16]: 93%
Activity [17]: 122%
Activity [18]: 111%
Activity [19]: 49%
Activity [20]: 96%
Activity [21]: 113%
Activity [22]: 92%
Activity [23]: 81%
Activity [24]: 81%
Activity [25]: 95%
SMILES: O=C1Nc2ncccc2/C1=C1/Nc2ncccc2C1=O
GI50 [3]: 214 nM
GI50 [4]: 1580 nM
GI50 [5]: 1900 nM
GI50 [6]: 502 nM
Activity [8]: 118%
Activity [11]: Active
Activity [12]: 17.48%
